AI-2 QS modul: Vibrio harveyi AI-2 quorum sensing modulators, primary screen, JMH597 strain, luminescence/OD600 ratio; 0.4% of 300,000 active; AID 2094, 2009; Vibrio harveyi JMH597 AI-2 luminescence/OD600 ratio, 9 h; hits give low values; strain lacks LuxN and CqsS sensors; 0 = neutral-control median; activity change, % at 7.5 µM; in the data active = activity change below about -75%, passing the limit was not always enough;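 also: luminescence divided by OD600 gain over 9 h not by final OD600 alone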
T cruzi repl: inhibitors of intracellular T. cruzi growth, primary screen, luminescence, NIH3T3 host cells; T. cruzi beta-gal in NIH3T3, 90 h; inhibition, % (concentration not given with the values); 1.4% of 300,000 active;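 active = mean inhibition across valid replicates above about 55%, limit read from the data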;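 also: signal also drops with host cell toxicity which is not excluded here; 0% = plate median of DMSO wells and 100% = zero luminescence signal; higher percent means less beta-gal luminescence so fewer parasites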
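Read-out: Parasite load inhibition, % | Test system: Mouse NIH/3T3 fibroblasts infected with β-gal-expressing T. cruzi Tulahuen C4 | Amount: 5,000 cells/well | Medium: DMEM, 2% fetal bovine serum | Signal: GalScreen β-gal luminescence, detergent lysis, 60 min | Timing: 3 h attach, ≥90 h co-culture | Also added: Tulahuen C4 trypomastigotes, 5000/well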
HIF act: HIF pathway transcriptional activators, primary screen, cell-based, U2OS HRE-luciferase, luminescence. U2OS HRE-luciferase reporter; normalized: DMSO 0%, desferrioxamine 100%. activation, % at 7.5 µM (by protocol). 0.32% of 300,000 active;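 active = mean activation of at least 10% of the iron chelator positive control signal, with at least half of replicates also reaching 10%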
V-ATPase pHluor: regulators of yeast V-ATPase proton pumping, primary screen, pHLuorin cytosolic pH fluorescence; S. cerevisiae; response, % at 10 µM; 0.37% of 350,000 active; in the data active = response mostly above about 7.3%, no sharp cut-off; inactive = mostly below about 5.4%; also: actives read high
CR mimetic SO: reduction of superoxide in aged yeast, primary screen, HTS; 0.18% of 330,000 active; superoxide response (% of plate mean), % at 10 µM; S. cerevisiae aged cells, superoxide DHE fluorescence; hits give low values;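 active = superoxide response under a set limit, about three screen SD below normal, cut at about 65% in these data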;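 also: yeast aged for seven days with compound at 30 °C before DHE staining; 100% = average MFI of all compound-treated wells on the plate with controls excluded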
CendR NRP1 mod: modulators of CendR peptide binding to NRP-1, primary screen, biochemical, fluorescence polarization, uHTS | inhibition, % at 25 µM | 0.85% of 360,000 active | Neuropilin-1 (Homo sapiens), O14786 | FAM-RPARPAR peptide binding to NRP-1;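 active = inhibition or corrected inhibition above about 18%, plus a signal ratio from 0.5 to 1.5, limit read from the data, passing the limit was not always enough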
An asterisk follows results filed as active. A selection: hits, their analogues and other compounds. The true share with any hit is near 3%.

How did CC(C)(C)OC(=O)N/N=C/c1c[nH]c2ccccc12 do in these assays?
AI-2 QS modul: 7; T cruzi repl: -14; HIF act: 2; V-ATPase pHluor: 1; CR mimetic SO: 91; CendR NRP1 mod: -2

What do the screens show for `CC(C)(C)c1cc(NCCCn2ccnc2)n2ncc(-c3ccc(Cl)cc3)c2n1`?
AI-2 QS modul: 21; T cruzi repl: 58*; HIF act: 1; V-ATPase pHluor: 2; CR mimetic SO: 114; CendR NRP1 mod: 0

How did Cc1ccc(/C=N/NC(=O)c2ccccn2)s1 do in these assays?
AI-2 QS modul: 13; T cruzi repl: -12; HIF act: 0; V-ATPase pHluor: 0; CR mimetic SO: 114; CendR NRP1 mod: 0

What do the screens show for `COc1ccccc1CNC(=O)CN(C)S(=O)(=O)c1cccc2cccnc12`?
AI-2 QS modul: 10; T cruzi repl: 2; HIF act: 0; V-ATPase pHluor: -2; CR mimetic SO: 107; CendR NRP1 mod: -2

What do the screens show for `CCn1cc(C(=O)N2CCCC(N3CCN(c4ccccc4C)CC3)C2)cn1` (stereo unspecified)?
AI-2 QS modul: 2; T cruzi repl: 15; HIF act: 0; V-ATPase pHluor: -3; CR mimetic SO: 115; CendR NRP1 mod: -2

What do the screens show for `CC(C)N(c1ccccc1)c1ccc(NC(=O)[C@@H]2O[C@H](CO)[C@H](O)[C@H](O)[C@H]2O)cc1`?
CendR NRP1 mod: 5

Results for O=C(COc1ccccc1)N1CCN(c2nnc(-c3ccccc3)c3ccccc23)CC1 ?
AI-2 QS modul: 13; T cruzi repl: 55*; HIF act: 0; V-ATPase pHluor: -2; CR mimetic SO: 93; CendR NRP1 mod: 2

What do the screens show for `CCC(Sc1nc(C)cc(C)n1)C(=O)NC1=NN=C(c2ccc(C)cc2)CS1` (stereo unspecified)?
AI-2 QS modul: 10; T cruzi repl: 53; HIF act: 0; V-ATPase pHluor: 3; CR mimetic SO: 97; CendR NRP1 mod: -7

Results for COc1ccccc1NS(=O)(=O)c1cc(-c2cnc(C3CC3)o2)ccc1C ?
AI-2 QS modul: 8; T cruzi repl: -96; HIF act: -1; V-ATPase pHluor: -4; CR mimetic SO: 111; CendR NRP1 mod: 22*

What do the screens show for `O=C(O)c1ccc(Oc2ccc(C(F)(F)F)cn2)cc1`?
AI-2 QS modul: 29; T cruzi repl: -7; HIF act: 0; V-ATPase pHluor: -1; CR mimetic SO: 120; CendR NRP1 mod: -6

How did COc1ccc(OCc2nc(N)nc(Nc3cccc(C)c3C)n2)cc1 do in these assays?
AI-2 QS modul: 17; V-ATPase pHluor: -3; CR mimetic SO: 112; CendR NRP1 mod: 26*

How did N/C(=N\OC(=O)c1cccs1)c1ccc(Cl)cc1 do in these assays?
AI-2 QS modul: 3; T cruzi repl: -10; HIF act: 12*; V-ATPase pHluor: 0; CR mimetic SO: 114; CendR NRP1 mod: -6

How did C/C(=N\NC(=O)c1ccc(Cl)cc1)c1ccc(Br)s1 do in these assays?
AI-2 QS modul: 19; T cruzi repl: 58*; HIF act: 2; V-ATPase pHluor: -4; CR mimetic SO: 95; CendR NRP1 mod: 2

What do the screens show for `COc1cc2cc(Oc3ccc4ccc(=O)oc4c3)c(=O)oc2cc1OC1OC(COC(=O)CC(C)(O)CC(=O)O)C(O)C(O)C1O` (stereo unspecified)?
AI-2 QS modul: 45; T cruzi repl: -11; HIF act: 0; V-ATPase pHluor: -4; CR mimetic SO: 88; CendR NRP1 mod: -16

What do the screens show for `O=C(N/N=C/c1ccc(O)c(O)c1O)/C(=C/c1ccc([N+](=O)[O-])cc1)NC(=O)c1ccccc1`?
AI-2 QS modul: 43; T cruzi repl: 34; HIF act: 10*; V-ATPase pHluor: 1; CR mimetic SO: 77; CendR NRP1 mod: -2

What do the screens show for `COc1ccc2cc(C(=O)NCc3ccccc3)c(=Nc3ccc(C(=O)O)cc3)oc2c1`?
AI-2 QS modul: 48; T cruzi repl: 3; HIF act: -1; V-ATPase pHluor: 2; CR mimetic SO: 104; CendR NRP1 mod: 46*

Source: PubChem (several laboratories)
